Measured values: article PMC9366947 (ACS Omega, 2022)
Marks after values point to notes of the source that are not given here.

Experiments:
[1] = test system: pentylenetetrazol-induced clonic and tonic convulsions in mice; assay: PTZ seizures after oral dosing in mice; assay type: in vivo, C57BL/6N mice; conditions: for peak time of efficacy / effect on latency to produce convulsions: 10 mg/kg oral, 70 mg/kg PTZ; for effect on latency to produce convulsions: 2 to 8 h after dosing; for lethality/number tested, 2 h: 2 h pretreatment; for lethality/number tested, 2 h / lethality/number tested, 4 h / lethality/number tested, 8 h: 60 min observation
Procedure, shortened: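 Male C57BL/6N mice dosed orally (1% carboxymethylcellulose, 10 mL/kg). After the pretreatment interval, PTZ 70 mg/kg s.c. in 0.9% NaCl. Lethality and latency to death recorded over 60 min. Deaths compared with the vehicle + PTZ group by Fisher's exact test; n=6–7 per group.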

[2] = Partition coefficient; assay type: physicochemical; conditions: n-octanol/water, shake flask
Procedure, shortened: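 Miniaturised shake flask. Octanol stock (1000 μg/mL) mixed with presaturated n-octanol and presaturated water, shaken overnight at 500 rpm, then centrifuged 20 min at 16 000 RCF. Both layers read by UV absorbance at 300 nm against calibration curves; run in triplicate.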

[3] = Oral dose pharmacokinetics; assay type: in vivo, Sprague–Dawley rats; conditions: rat; for AUC(0-t) / Kp / Kp at 24 h / Cmax: male, Sprague-Dawley, po, 2 mg/kg; for Kp / Kp at 24 h: brain/plasma; for Cmax (brain): oral 2 mg/kg, Table 1
Procedure, shortened: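 Adult male Sprague–Dawley rats, cassette dosing by oral gavage at 2.0 mg/kg (0.4 mg/mL in 0.25% methyl cellulose/water), n=3 per time point (15 min, 40 min, 2 h, 6 h, 24 h). Under ketamine/xylazine i.p., blood taken by cardiac puncture and brains collected. Brain homogenised in methanol; plasma and brain extracts cleaned up by solid-phase extraction and quantified by UPLC–MS/MS. Values are means.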

[4] = Kinetic; assay type: physicochemical; conditions: water, 37 °C
[5] = Thermodynamic equilibrium solubility in water and other solvents; assay type: physicochemical; conditions: spectroscopic method
[6] = oral, 4 h pretreatment, PTZ 70 mg/kg
[7] = oral, 8 h pretreatment, PTZ 70 mg/kg

Row | Compound | peak time of efficacy [1] | effect on latency to produce convulsions [1] | lethality/number tested, 2 h ([1]; oral, PTZ 70 mg/kg) | lethality/number tested, 4 h [1, 6] | lethality/number tested, 8 h [1, 7] | log P [2] | AUC(0-t) ([3]; brain) [µM·h] | Kp [3] | Kp at 24 h [3] | AUC(0-t) ([3]; plasma) [µM·h] | Cmax ([3]; plasma) [nM] | Cmax (brain) [3] [nM] | persistence in solution state (supersaturation) vs free base [4] | latency to death, 4 h [1, 6] [s] | latency to death, 8 h [1, 7] [s] | improvement in water solubility, salt form vs free base [5]
1 | C#Cc1ccc2c(c1)C(c1ccccn1)=NCc1c(-c3cnco3)ncn1-2 [KRM-II-81, 5-(8-Ethynyl-6-(pyridin-2-yl)-4H-benzo[f]imidazo[1,5-a][1,4]diazepin-3-yl)oxazole] | about 2 h | approximately a doubling of the latency to produce convulsions | 0/6 ^a | 0/6 ^a | 0/6 ^a | 1.763 ± 0.12 | 2.69 | 0.32 | 0.77 | 3.59 | 1830 | 594.2 | – | – | – | –
2 | C#Cc1ccc2c(c1)C(c1ccccn1)=NCc1c(-c3cnco3)ncn1-2.Cl [KRM-II-81·HCl, 2-(8-Ethynyl-3-(oxazol-5-yl)-4H-benzo[f]imidazo[1,5-a][1,4]diazepin-6-yl)pyridin-1-ium Chloride] | about 2 h | approximately a doubling of the latency to produce convulsions | 0/6 ^a | 1/6 | 1/6 | 0.53 ± 0.06 | 2.66 | 0.52 | 1 | 2.66 | 1320 | 689.1 | remain in the solution state for a longer period of time | 15.68 | 43.00 | Approximately 13 fold
